Measurements reported in publication PMC7511286 (European Journal of Drug Metabolism and Pharmacokinetics, 2020).
Marks after values point to notes of the source that are not given here.

What was measured:
[1] = MAD study: multiple ascending oral dose pharmacokinetics; format: in vivo, human
Outline: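 Healthy males took oral tablets once daily for 14 days after an overnight fast of at least 8 h, continued 1 h on profile days. Plasma was sampled 0.5–24 h after the day 0 dose, as troughs, and 0.5–72 h after the day 13 dose. LC-MS/MS used ESI−, LLOQ 0.1 μg/ml. AUC was by linear-log trapezoid. CL/F = dose/AUC0–24; RAAUC = AUC0–24 (day 13–14)/AUC0–24 (day 0–1).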

[2] = MAD study: safety and tolerability; format: in vivo, human
Outline: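 Healthy males aged 18–55 took oral tablets. Treatment-emergent AEs were recorded by clinical evaluation. Vital signs (blood pressure, pulse), 12-lead and Holter ECG, physical examination, and urine and plasma laboratory tests were also assessed. AEs of special interest were hematuria and retroperitoneal colicky pain with suspected or confirmed nephrolithiasis. Subjects were hospitalized around dosing.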

[3] = Day 13, 30 mg once daily, n = 12, geometric mean (geometric %CV)
[4] = Day 13, 40 mg once daily, n = 12, geometric mean (geometric %CV)
[5] = Day 13, 50 mg once daily not pre-dosed, n = 8, geometric mean (geometric %CV)
[6] = Day 13, 50 mg once daily pre-dosed, n = 8, geometric mean (geometric %CV)
[7] = Day 13–14 / Day 0–1, 30 mg once daily, n = 12, geometric mean (geometric %CV)

Structure (SMILES): COc1cccc(-c2ccc(NC(=O)C3=C(C(=O)O)CCC3)c(F)c2)c1 [IMU-838, vidofludimus calcium]
- Cmax ([1]; Day 0, 30 mg, n = 12, geometric mean (geometric %CV)): 3.979 (39.5) μg/ml
- Cmax ([1]; Day 0, 40 mg, n = 12, geometric mean (geometric %CV)): 5.805 (32.3) μg/ml
- Cmax ([1]; Day 0, 50 mg not pre-dosed, n = 8, geometric mean (geometric %CV)): 5.016 (51.1) μg/ml
- AUC0–t [1, 3]: 188.554 (30.3) μg·h/ml
- CL/F [1, 3]: 4.985 (25.0) ml/min
- Cmax [1, 3]: 6.543 (25.8) μg/ml
- AUC0–t [1, 4]: 284.959 (25.3) μg·h/ml
- CL/F [1, 4]: 4.201 (22.6) ml/min
- Cmax [1, 4]: 10.911 (20.2) μg/ml
- CL/F ([1]; Day 13, 50 mg once daily all, n = 16, geometric mean (geometric %CV)): 5.008 (20.9) ml/min
- AUC0–t [1, 5]: 310.301 (32.7) μg·h/ml
- CL/F [1, 5]: 4.982 (27.3) ml/min
- Cmax [1, 5]: 10.841 (21.5) μg/ml
- AUC0–t [1, 6]: 304.154 (16.1) μg·h/ml
- CL/F [1, 6]: 5.034 (14.1) ml/min
- Cmax [1, 6]: 10.725 (20.1) μg/ml
- RAAUC (accumulation ratio for AUC0–24) [1, 7]: 1.958 (24.4)
- RACmax (accumulation ratio for Cmax) [1, 7]: 1.644 (37.6)
- RAAUC (accumulation ratio for AUC0–24) ([1]; Day 13–14 / Day 0–1, 40 mg once daily, n = 9, geometric mean, geometric %CV 23.1): 2.077^e (23.1)
- RACmax (accumulation ratio for Cmax) ([1]; Day 13–14 / Day 0–1, 40 mg once daily, n = 12, geometric mean (geometric %CV)): 1.880 (30.1)
- AUC(0-t) ([1]; male, human, plasma, oral, 30 mg, AUC0–24, Day 0, 30 mg, n = 12, geometric mean (geometric %CV)): 51200 ng·h/mL
- AUC(0-t) ([1]; male, human, plasma, oral, 30 mg, AUC0–t, geometric mean, Day 0, 30 mg): 51100 ng·h/mL
- Cmax ([1]; male, human, plasma, oral, 30 mg, Cmax, Day 0, 30 mg, n = 12, geometric mean (geometric %CV)): 3980 ng/mL
- Tmax ([1]; male, human, plasma, oral, 30 mg, tmax, Day 0, 30 mg, n = 12, median (minimum–maximum)): 3 h
- AUC(0-t) ([1]; male, human, plasma, oral, 40 mg, AUC0–t, geometric mean, Day 0, 40 mg): 71700 ng·h/mL
- Cmax ([1]; male, human, plasma, oral, 40 mg, Cmax, Day 0, 40 mg, n = 12, geometric mean (geometric %CV)): 5810 ng/mL
- Tmax ([1]; male, human, plasma, oral, 40 mg, tmax, Day 0, 40 mg, n = 12, median (minimum–maximum)): 3 h
- AUC(0-t) ([1]; male, human, plasma, oral, 50 mg, AUC0–24, Day 0, 50 mg not pre-dosed, n = 8, geometric mean (geometric %CV)): 67100 ng·h/mL
- AUC(0-t) ([1]; male, human, plasma, oral, 50 mg, AUC0–t, geometric mean, Day 0, 50 mg not pre-dosed): 66700 ng·h/mL
- Cmax ([1]; male, human, plasma, oral, 50 mg, Cmax, Day 0, 50 mg all, n = 16, geometric mean (geometric %CV)): 6040 ng/mL
- Cmax ([1]; male, human, plasma, oral, 50 mg, Cmax, Day 0, 50 mg not pre-dosed, n = 8, geometric mean (geometric %CV)): 5020 ng/mL
- Cmax ([1]; male, human, plasma, oral, 50 mg, Cmax, Day 0, 50 mg pre-dosed, n = 8, geometric mean (geometric %CV)): 7260 ng/mL
- Tmax ([1]; male, human, plasma, oral, 50 mg, tmax, Day 0, 50 mg all, n = 16, median (minimum–maximum)): 2 h
- Tmax ([1]; male, human, plasma, oral, 50 mg, tmax, Day 0, 50 mg not pre-dosed, n = 8, median (minimum–maximum)): 3 h
- Tmax ([1]; male, human, plasma, oral, 50 mg, tmax, Day 0, 50 mg pre-dosed, n = 8, median (minimum–maximum)): 2 h
- Tmax ([1]; male, human, plasma, oral, median tmax, range over groups, Day 0): 2 to 3 h
- accumulation factor for multiple daily dosing ([1]; multiple once-daily dosing): approximately 2
- dose dependence of plasma pharmacokinetics ([1]; repeated oral 30 to 50 mg, fasted): dose-proportional
- TEAE Abdominal pain upper: number of events ([2]; 25 mg (initiation dose), n = 8): 1
- TEAE Abdominal pain upper: subjects having the event ([2]; 25 mg (initiation dose), n = 8): 1 (12.5) N (%)
- TEAE Atrioventricular block first degree: number of events ([2]; 25 mg (initiation dose), n = 8): 1
- TEAE Atrioventricular block first degree: subjects having the event ([2]; 25 mg (initiation dose), n = 8): 1 (12.5) N (%)
- TEAE Diarrhea: subjects having the event ([2]; 25 mg (initiation dose), n = 8): 1 (12.5) N (%)
- TEAE Nasopharyngitis: subjects having the event ([2]; 25 mg (initiation dose), n = 8): 1 (12.5) N (%)
- TEAEs Cardiac disorders Total: number of events ([2]; 25 mg (initiation dose), n = 8): 1
- TEAEs Cardiac disorders Total: subjects having the event ([2]; 25 mg (initiation dose), n = 8): 1 (12.5) N (%)
- TEAEs Gastrointestinal disorders Total: number of events ([2]; 25 mg (initiation dose), n = 8): 2
- TEAEs Gastrointestinal disorders Total: subjects having the event ([2]; 25 mg (initiation dose), n = 8): 1 (12.5) N (%)
- TEAEs Infections and infestations Total: number of events ([2]; 25 mg (initiation dose), n = 8): 1
- TEAEs Infections and infestations Total: subjects having the event ([2]; 25 mg (initiation dose), n = 8): 1 (12.5) N (%)
- TEAEs Total: number of events ([2]; 25 mg (initiation dose), n = 8): 4
- TEAEs Total: subjects having the event ([2]; 25 mg (initiation dose), n = 8): 3 (37.5) N (%)
- number of drug-related TEAEs ([2]; 30 mg once daily): 18
- TEAE Abdominal pain: number of events ([2]; 30 mg, n = 12): 1
- TEAE Abdominal pain: subjects having the event ([2]; 30 mg, n = 12): 1 (8.3) N (%)
- TEAE Feces soft: number of events ([2]; 30 mg, n = 12): 2
- TEAE Feces soft: subjects having the event ([2]; 30 mg, n = 12): 2 (16.7) N (%)
- TEAE Flatulence: subjects having the event ([2]; 30 mg, n = 12): 6 (50.0) N (%)
- TEAE Gamma–glutamyl transferase increased: number of events ([2]; 30 mg, n = 12): 2
- TEAE Gamma–glutamyl transferase increased: subjects having the event ([2]; 30 mg, n = 12): 1 (8.3) N (%)
- TEAE Headache: subjects having the event ([2]; 30 mg, n = 12): 1 (8.3) N (%)
- TEAE Lipase increased: number of events ([2]; 30 mg, n = 12): 1
- TEAE Lipase increased: subjects having the event ([2]; 30 mg, n = 12): 1 (8.3) N (%)
- TEAE Musculoskeletal discomfort: number of events ([2]; 30 mg, n = 12): 1
- TEAE Musculoskeletal discomfort: subjects having the event ([2]; 30 mg, n = 12): 1 (8.3) N (%)
- TEAE Nausea: subjects having the event ([2]; 30 mg, n = 12): 1 (8.3) N (%)
- TEAEs Gastrointestinal disorders Total: number of events ([2]; 30 mg, n = 12): 14
- TEAEs Gastrointestinal disorders Total: subjects having the event ([2]; 30 mg, n = 12): 7 (58.3) N (%)
- TEAEs Investigations Total: number of events ([2]; 30 mg, n = 12): 3
- TEAEs Investigations Total: subjects having the event ([2]; 30 mg, n = 12): 2 (16.7) N (%)
- TEAEs Musculoskeletal and connective tissue disorders Total: number of events ([2]; 30 mg, n = 12): 1
